# A selection: hits, their analogues and other compounds. The true share with any hit is near 3.8%.
# KCNK3 inh: human KCNK3 channel inhibitors, primary screen, CHO cells, FluxOR thallium flux, B-score. actives 0.84% (n = 340,000). AID 602410, 2012. FluxOR fluorescence; hits give low values. B-score at 10 µM;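 active means B-score under library mean minus 4 SD, starting fluorescence ratio at most library mean plus 5 SD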;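 further: more negative B-score means stronger inhibition of thallium flux through KCNK3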
# Kir21 block: inhibitors of mouse Kir2.1 inward-rectifier potassium channel. HEK293-Kir2.1, FluxOR thallium flux fluorescence; hits give low values. B-score at 10 µM. actives 0.85% (n = 310,000). AID 1672, 2009;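 active means fluorescence ratio B-score at or below minus 3 SD of library scores, with starting-brightness B-score within 2 SD, cut at about -4.2 in these data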;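 further: channel flux triggered by added potassium and thallium sulfate stimulus; B-score of peak minus minimum fluorescence over baseline after thallium stimulus; more negative B-score means stronger Kir2.1 block with less thallium influx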
# hERG rescue: hERG rescue from dofetilide block, primary screen, cell-based, CHO-hERG, FluxOR thallium flux, dofetilide IC70 | Voltage-gated inwardly rectifying potassium channel KCNH2 (Homo sapiens), Q12809 | actives 0.51% (n = 310,000) | dofetilide IC70 present | activation (rescue from dofetilide block), less the hit threshold, % at 10 µM;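 active means activation above the mean of controls blocked by dofetilide plus 5 SD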;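 further: thallium influx through hERG after potassium depolarization seen as dye fluorescence rise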
# Target sequence (Q12809 whole entry, looked up): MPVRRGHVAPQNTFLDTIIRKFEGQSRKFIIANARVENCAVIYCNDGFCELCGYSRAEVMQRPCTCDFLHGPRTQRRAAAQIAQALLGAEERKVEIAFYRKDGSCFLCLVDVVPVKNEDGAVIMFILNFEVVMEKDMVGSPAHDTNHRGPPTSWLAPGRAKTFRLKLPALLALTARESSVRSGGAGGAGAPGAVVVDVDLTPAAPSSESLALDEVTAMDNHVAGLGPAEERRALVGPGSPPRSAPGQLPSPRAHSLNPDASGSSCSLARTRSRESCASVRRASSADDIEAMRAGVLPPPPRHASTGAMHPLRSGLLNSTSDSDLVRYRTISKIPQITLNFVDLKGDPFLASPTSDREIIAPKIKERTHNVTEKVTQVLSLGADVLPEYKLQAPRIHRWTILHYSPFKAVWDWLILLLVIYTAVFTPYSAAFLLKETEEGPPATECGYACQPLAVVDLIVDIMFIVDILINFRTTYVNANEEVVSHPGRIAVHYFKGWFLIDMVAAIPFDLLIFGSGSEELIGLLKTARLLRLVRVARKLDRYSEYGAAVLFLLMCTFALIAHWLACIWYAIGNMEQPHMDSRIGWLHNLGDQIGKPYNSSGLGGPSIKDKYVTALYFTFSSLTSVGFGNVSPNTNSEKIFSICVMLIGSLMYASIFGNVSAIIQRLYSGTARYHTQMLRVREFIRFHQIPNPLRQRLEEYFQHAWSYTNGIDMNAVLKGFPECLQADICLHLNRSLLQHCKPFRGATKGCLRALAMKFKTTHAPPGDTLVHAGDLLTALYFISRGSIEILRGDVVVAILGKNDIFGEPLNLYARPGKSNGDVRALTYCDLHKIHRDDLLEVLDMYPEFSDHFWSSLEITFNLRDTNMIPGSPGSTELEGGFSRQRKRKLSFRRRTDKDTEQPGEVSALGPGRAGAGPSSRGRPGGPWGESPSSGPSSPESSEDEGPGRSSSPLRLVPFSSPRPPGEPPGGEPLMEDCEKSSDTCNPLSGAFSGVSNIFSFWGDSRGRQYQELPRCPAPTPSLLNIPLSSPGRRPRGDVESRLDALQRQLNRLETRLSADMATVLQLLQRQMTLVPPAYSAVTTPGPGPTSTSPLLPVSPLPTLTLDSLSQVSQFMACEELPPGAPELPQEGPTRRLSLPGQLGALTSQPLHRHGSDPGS
# KCNQ1 act: potentiators or activators of KCNQ1 channel, primary screen, cell-based, thallium flux, high-throughput. Potassium voltage-gated channel subfamily KQT member 1 (Homo sapiens), P51787. CHO-K1 KCNQ1, thallium flux FluxOR fluorescence; hits give high values. B-score at 10 µM. actives 0.35% (n = 310,000). AID 2648, 2010;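 active means fluorescence ratio B-score, a plate-corrected score, at least three library SD, with initial intensity B-score within 5 SD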
#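 Doses: Single concentration per compound, DMSO matched to controls | Test system: KCNQ1-transfected CHO-K1 cells | Timing: 90 min dye loading and 20 min compound exposure, both at room temperature | Measured by: Kinetic FluxOR thallium fluorescence, 10-s 1-Hz baseline, 110-s post-stimulus read | Medium: Assay buffer with matched DMSO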
# KCNK9 inh: KCNK9 potassium channel inhibitors, primary screen, HEK293 cells, thallium flux; Potassium channel subfamily K member 9 (Homo sapiens), Q9NPC2; FluxOR thallium flux fluorescence; hits give low values; B-score at 10 µM; actives 1.2% (n = 310,000); AID 488922, 2010;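 active means ratio B-score over 3 SD below the library mean, with starting fluorescence within 5 SD of its mean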;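 further: negative B-score means less thallium flux so channel inhibition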
# KCNQ1 inh: inhibitors of human KCNQ1 channel, primary screen, cell-based, thallium flux, high-throughput | Potassium voltage-gated channel subfamily KQT member 1 (Homo sapiens), P51787 | CHO-K1 KCNQ1, FluxOR thallium flux fluorescence; hits give high values | B-score at 10 µM | actives 1.3% (n = 310,000);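 active means compounds whose thallium flux B-score, printed positive for inhibition, exceeds three library SD while starting fluorescence stays within three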;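 further: channel opened by potassium depolarization with thallium stimulus after 20 min compound exposure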
# KCNK3 inh conf: retest of human KCNK3 channel inhibitors, confirmation, CHO cells, FluxOR thallium flux, triplicate; shares compounds with KCNK3 inh; FluxOR fluorescence; 0% buffer, 100% carvedilol maximal block; ratio percent of control, % at 10 µM; actives 99% (n = 2,400);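 active means ratio percent of control, averaged over triplicates, above buffer control mean plus 5 SD, cut at about 64% in these data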;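 further: ratio is the fluorescence rise from min to max over baseline after thallium stimulus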
# KCNK3 noninduced: thallium flux inhibition in non-induced cells, primary screen, counter-screen for KCNK3 inhibitor project, cell-based, non-induced KCNK3 line, FluxOR thallium, triplicate. shares compounds with KCNK3 inh. thallium flux ratio (lower = more inhibition) at 10 µM. non-induced KCNK3 parental cells; hits give low values. actives 40% (n = 2,400);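 active means thallium flux ratio, averaged over three wells, more than 5 SD below the buffer control mean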;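 further: host cells are CHO cells without KCNK3 induction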
# A number is an active result; i = inactive; nt = not tested or not shown.
SMILES,KCNK3 inh,Kir21 block,hERG rescue,KCNQ1 act,KCNK9 inh,KCNQ1 inh,KCNK3 inh conf,KCNK3 noninduced
O=c1c2ccccc2nc(SCc2nc3ccccc3s2)n1Cc1ccco1,-12,i,i,i,i,i,127,0.15
Cc1nn(CCCC(=O)Nc2cc(Oc3ccc(F)cc3)cc([N+](=O)[O-])c2)c(C)c1[N+](=O)[O-],-8.9,i,i,i,i,i,125,i
CCN(C(=O)COC(=O)CSc1cc(C)c2ccccc2n1)c1ccccc1,-9.6,i,i,i,i,i,97,i
CCc1ccc2c(CN3CCc4ccccc43)cc(=O)oc2c1,-13,i,i,i,i,i,83,i
CN(C)S(=O)(=O)c1cccc(NC(=S)NC23CC4CC(CC(C4)C2)C3)c1,i,i,i,i,i,i,nt,nt
S=c1[nH]c2ccc(Cl)cc2[nH]1,i,i,i,i,i,i,nt,nt
CCOC(=O)N/N=C/c1c(C)nn(-c2cccc(C(F)(F)F)c2)c1Cl,i,i,i,i,i,i,nt,nt
CC(=O)c1cccc(NC(=O)C(C)OC(=O)Cc2c[nH]c3ccccc23)c1 (configuration not stated),i,i,i,i,i,i,nt,nt
CCC(=O)Nc1ccccc1-c1nc2ccccc2[nH]c1=O,i,i,i,i,i,i,nt,nt
CC(C)CC(=O)Nc1cccc(-c2nc3ccccc3[nH]2)c1,-11,i,i,i,i,i,124,0.12
COc1ccc(OC)c(S(=O)(=O)n2cnc3cc(C)c(C)cc32)c1,-11,i,i,i,i,i,99,i
CN(CC(=O)NCc1cccnc1)S(=O)(=O)c1ccc2c(c1)c(=O)n(C)c(=O)n2C,i,i,i,i,i,i,nt,nt
O=C(NC1CC2CCCC(C1)N2C(=S)Nc1ccc(Cl)cc1)C1CC1 (configuration not stated),i,i,i,i,i,i,nt,nt
CCC(CO)Oc1cc(NCc2cccc(C)c2)c2ncn(C(C)C)c2c1 (configuration not stated),i,nt,nt,nt,nt,nt,nt,nt
CCOc1ccc(OCCC(=O)N(CC)CC(=O)NCc2cccs2)cc1,i,nt,nt,nt,nt,nt,nt,nt
Cc1sc2nc(SCC(=O)c3cccs3)n(Cc3ccco3)c(=O)c2c1C,-9.4,i,i,i,i,i,106,i
CC1CCCC(C)N1C(=O)CSc1nccc(=O)[nH]1 (configuration not stated),i,i,i,i,i,i,nt,nt
O=C(CSc1ccc(Cl)cc1Cl)N1CCC(c2nc3ccccc3s2)CC1,-15,i,i,i,i,i,124,i
Cc1cc(C)c(S(=O)(=O)NCc2ccc3c(c2)OCO3)c(C)c1,i,i,i,i,i,i,nt,nt
O=C1N/C(=N/N=C/c2ccco2)SC1Cc1ccccc1 (configuration not stated),i,i,i,i,i,i,nt,nt
Cc1ccc(C23CC4CC(CC(C(=O)NN)(C4)C2)C3)cc1,i,i,i,i,i,i,nt,nt
CCCN(CCC)C(=O)CC(c1ccccc1)C1CCOC(C)(C)C1 (configuration not stated),i,i,i,i,i,i,nt,nt
CCc1nc(Nc2cccc(OC)c2)c2oc3ccccc3c2n1,i,i,i,i,i,i,nt,nt
COc1cc(Cl)c(C)cc1NC(=O)CN(C)Cc1cccc(OC)c1OC,-13,i,i,i,i,i,99,i
COc1ccc(CN(C)C(C)C(=O)Nc2cccc3ccccc23)cc1 (configuration not stated),-9.7,i,i,i,i,i,121,0.16
SMILES,KCNK3 inh,Kir21 block,hERG rescue,KCNQ1 act,KCNK9 inh,KCNQ1 inh,KCNK3 inh conf,KCNK3 noninduced
O=C(O)c1cc(S(=O)(=O)N2CCCC2)ccc1Br,i,i,i,i,i,i,nt,nt
O=c1c2cn[nH]c2nc(SCc2c(F)cccc2F)n1-c1ccc(Cl)cc1,-9.3,i,i,i,i,i,129,0.15
O=C(Nc1cccc(-c2nc3ccccc3[nH]2)c1)c1ccccn1,-13,i,i,i,-7.1,i,109,i
Cc1ccc(C)c(OCCNc2ncccc2[N+](=O)[O-])c1,-12,i,i,i,i,i,102,i
NC(=O)[C@@H]1CCCN1Cc1nc(-c2ccccc2)no1,i,i,i,i,i,i,nt,nt
O=C(C1CCCN(S(=O)(=O)c2cccc3nsnc23)C1)N1CC=C(c2ccccc2)CC1 (configuration not stated),-15,nt,nt,nt,nt,nt,115,i
S=c1[nH]c2cnccc2n1Cc1ccccc1,i,i,i,i,i,i,nt,nt
